Results: ChEMBL document CHEMBL1833817, “Synthesis and cytotoxicity of 8-cyano-3-substitutedalkyl-5-methyl-4-methylene-7-methoxy-3,4-dihydropyrido[4,3-d]pyrimidines” (Bioorg Med Chem Lett, 2011)

Tests used:
Format in all cases: functional, cell-based
KB = assay: Cytotoxicity against human KB cells after 3 days by MTT assay; details: 72 h
Outline: (§1)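 Exponential-phase cells seeded at 5 × 10⁴–1 × 10⁵ cells/mL in fresh medium, grown overnight, then treated with compounds dissolved in DMSO at selected concentrations for 3 days. MTT in PBS (10 mg/mL stock) added for 3 h. Formazan dissolved in DMSO and read at 540 nm, with PBS lacking MTT as blank. Inhibition rate taken from averaged OD; IC50 = concentration giving 50% growth inhibition. Coefficients of variation <10%.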

MGC-803 = assay: Cytotoxicity against human MGC803 cells after 3 days by MTT assay; details: MGC-803, 72 h; outline: as §1
[1] = Cytotoxicity against human CNE2 cells after 3 days by MTT assay; details: CNE-2, 72 h; outline: as §1

Structure (SMILES)	IC50 (KB) [nM]	IC50 (MGC-803) [nM]	IC50 [1] [nM]
C=C1c2c(C)nc(OC)c(C#N)c2N=CN1CCCCCC	> 50000	–	–
C=C1c2c(C)nc(OC)c(C#N)c2N=CN1Cc1ccco1	> 50000	–	–
C=C1c2c(C)nc(OC)c(C#N)c2N=CN1Cc1ccccc1	> 50000	–	–
C=C1c2c(C)nc(OC)c(C#N)c2N=CN1Cc1ccc(Cl)cc1	20000	–	–
C=C1c2c(C)nc(OC)c(C#N)c2N=CN1Cc1cccc(C)c1	37000	–	–
C=C1c2c(C)nc(OC)c(C#N)c2N=CN1Cc1ccc(C)cc1	480	590	150
C=C1c2c(C)nc(OC)c(C#N)c2N=CN1Cc1ccc(OC)cc1	670	670	180
C=C1c2c(C)nc(OC)c(C#N)c2N=CN1CCc1ccc(Cl)cc1	> 50000	–	–
COc1nc(C)c2c(C)ncnc2c1C#N	> 50000	–	–
C=C1c2c(C)nc(OC)c(C#N)c2N=CN1CC	> 50000	–	–
C=C1c2c(C)nc(OC)c(C#N)c2N=CN1CCC	> 50000	–	–
